Data from ChEMBL document CHEMBL4364341, “Radiosensitization of Head and Neck Squamous Cell Carcinoma (HNSCC) by a Podophyllotoxin” (ACS Med Chem Lett, 2019).
Calls of active or inactive are those of the source. No cut-off for these calls is given here.

Experiments:
[1] = test system: FaDu; assay: Antiproliferative activity against human FADU cells assessed as fractional inhibition at 0.5 uM after 6 days in absence of irradiation by MTT assay; assay type: functional
How it was run: (§1)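 FaDu or SCC-25 cells were grown in DMEM with 10% FBS at 37 °C and 5% CO2. They were seeded at 1000 cells/well in 96-well plates for 24 h, then dosed with compound (fresh DMSO stock diluted in medium) or vehicle. After 1 h, X-rays were given with a sliding 5 mm lead shield, so one plate held 0, 2.5, 5 and 10 Gy columns. After 6 days, MTT (0.5 mg/mL, 45 min) was added, then DMSO, and A570 was read. Values were normalised to the unirradiated vehicle control. Fractional inhibition = 1 − surviving fraction.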

[2] = test system: FaDu; assay: Antiproliferative activity against human FADU cells assessed as fractional inhibition at 5 uM after 6 days in absence of irradiation by MTT assay; assay type: functional; how it was run: as §1
[3] = test system: FaDu; assay: Synergistic antiproliferative activity against human FADU cells assessed as fractional inhibition at 0.005 uM preincubated for 1 hr followed by irradiation with 2.5 Gy IR and measured after 6 days by MTT assay (reference value: 0.131); assay type: functional; how it was run: as §1
[4] = test system: FaDu; assay: Synergistic antiproliferative activity against human FADU cells assessed as fractional inhibition at 0.05 uM preincubated for 1 hr followed by irradiation with 5 Gy IR and measured after 6 days by MTT assay (reference value: 0.097); assay type: functional; how it was run: as §1
[5] = test system: FaDu; assay: Synergistic antiproliferative activity against human FADU cells assessed as fractional inhibition at 0.5 uM preincubated for 1 hr followed by irradiation with 10 Gy IR and measured after 6 days by MTT assay (reference value: 0.388); assay type: functional; how it was run: as §1
[6] = test system: FaDu; assay: Synergistic antiproliferative activity against human FADU cells assessed as combination index at 0.05 uM preincubated for 1 hr followed by irradiation with 2.5 Gy IR and measured after 6 days by MTT assay; assay type: functional
How it was run: (§2)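 Combination index was calculated by the Chou–Talalay median-effect method from the 6-day MTT viability data of the single-plate compound/X-ray (2.5, 5, 10 Gy) design. CI < 1 denotes synergy, CI = 1 additivity and CI > 1 antagonism.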

[7] = test system: FaDu; assay: Synergistic antiproliferative activity against human FADU cells assessed as combination index at 0.5 uM preincubated for 1 hr followed by irradiation with 2.5 Gy IR and measured after 6 days by MTT assay; assay type: functional; how it was run: as §2
[8] = test system: SCC-25; assay: Synergistic antiproliferative activity against human SCC25 cells assessed as fractional inhibition at 0.005 uM preincubated for 1 hr followed by irradiation with 10 Gy IR and measured after 6 days by MTT assay (reference value: 0.347); assay type: functional
How it was run: (§3)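 SCC-25 cells seeded 1000/well in 96-well plates in DMEM/10% FBS and left 24 h. Drug or vehicle added, then after 1 h X-irradiated to 2.5, 5 or 10 Gy on one plate using a shifted lead shield. Plates incubated 6 days, then MTT (0.5 mg/mL, 45 min), DMSO solubilisation, absorbance at 570 nm. Fractional inhibition = 1 − fraction of surviving cells.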

[9] = test system: SCC-25; assay: Synergistic antiproliferative activity against human SCC25 cells assessed as fractional inhibition at 0.05 uM preincubated for 1 hr followed by irradiation with 10 Gy IR and measured after 6 days by MTT assay (reference value: 0.347); assay type: functional; how it was run: as §3
[10] = test system: SCC-25; assay: Synergistic antiproliferative activity against human SCC25 cells assessed as fractional inhibition at 0.5 uM preincubated for 1 hr followed by irradiation with 10 Gy IR and measured after 6 days by MTT assay (reference value: 0.347); assay type: functional; how it was run: as §3
[11] = test system: SCC-25; assay: Synergistic antiproliferative activity against human SCC25 cells assessed as combination index at 0.05 uM preincubated for 1 hr followed by irradiation with 10 Gy IR and measured after 6 days by MTT assay; assay type: functional
How it was run: (§4)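 SCC-25 cells grown in DMEM with 10% FBS at 37 °C, 5% CO2, seeded 1000 cells/well in 96-well plates and left 24 h. Drug in DMSO, diluted in complete medium, added 1 h before X-irradiation. A movable 5 mm lead shield gave 0, 2.5, 5 or 10 Gy on one plate. After 6 days, MTT readout at 570 nm. Combination index by Chou–Talalay from viability data.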

[12] = test system: SCC-25; assay: Synergistic antiproliferative activity against human SCC25 cells assessed as combination index at 0.5 uM preincubated for 1 hr followed by irradiation with 10 Gy IR and measured after 6 days by MTT assay; assay type: functional; how it was run: as §4
[13] = test system: FaDu; assay: Synergistic induction of cell cycle arrest in human FADU cells assessed as decrease in accumulation at S phase at 0.5 uM followed irradiation with 5Gy IR incubated for 24 hrs by propidium iodide staining based flow cytometry; assay type: functional
How it was run: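 FaDu or SCC-25 cells, untreated, given 5 Gy IR, drug, or drug plus 5 Gy. Cell-cycle distribution by propidium iodide staining and flow cytometry at 6 h and 24 h after treatment. G0/G1, S and G2/M fractions compared with control by t test.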

[14] = test system: SCC-25; assay: Synergistic induction of apoptosis in human SCC25 cells at 0.5 uM followed irradiation with 5Gy IR incubated for 48 hrs by annexin V FITC and propidium iodide staining based flow cytometry; assay type: functional
How it was run: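 FaDu or SCC-25 cells, untreated, given 5 Gy IR, drug, or both. Apoptotic cells measured by annexin V flow cytometry 48 h after treatment. Percentage compared with control by t test.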

[15] = test system: FaDu; assay: Inhibition of cell migration in human FADU cells at 0.5 uM incubated for 12 and 24 hrs by microscopic analysis; assay type: functional, cell-based
How it was run: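 Scratch assay: 10^5 cells/well were grown to confluence in 12-well plates, with mitomycin C to block proliferation. Cells were treated with compound for 24 h, with or without 5 Gy IR, then scratched with a pipette tip, washed with PBS and given fresh medium. Imaging was at 0, 6, 12 and 24 h. % migration = gap decrease relative to the 0 h gap.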

[16] = test system: FaDu; assay: Induction of apoptosis in human FADU cells assessed as decrease in Bcl2 at 0.5 uM incubated for 48 hrs by immunoblot analysis; assay type: functional, cell-based
How it was run: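 FaDu cells received compound at 0.5 μM, 5 Gy IR, or both. After 48 h, lysates were immunoblotted for NRF2, cyclin B1, CDK1, Bax and Bcl-2. Membranes were then stripped and reprobed for β-actin as the loading control.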

[17] = test system: FaDu; assay: Synergistic induction of cell cycle arrest in human FADU cells assessed as decrease in cyclin B1 at 0.5 uM followed by irradiation with 5 Gy IR incubated for 48 hrs by immunoblot analysis; assay type: functional, cell-based
How it was run: (§5)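 FaDu cells received drug, 5 Gy IR, or both; vehicle-only controls. Lysates collected after 48 h and immunoblotted with primary antibodies to NRF2, cyclin B1, CDK1, Bax and Bcl-2. Membranes stripped and reprobed for beta-actin as loading control.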

[18] = test system: FaDu; assay: Synergistic induction of apoptosis in human FADU cells assessed as decrease in Bcl2 at 0.5 uM followed by irradiation with 5 Gy IR incubated for 48 hrs by immunoblot analysis; assay type: functional, cell-based; how it was run: as §5
[19] = test system: FaDu; assay: Synergistic induction of apoptosis in human FADU cells assessed as increase in caspase at 0.5 uM followed by irradiation with 5 Gy IR incubated for 48 hrs by luminescence based analysis; assay type: functional, cell-based
[20] = test system: SCC-25; assay: Synergistic antiproliferative activity against human SCC25 cells assessed as reduction in cell viability at 1 uM preincubated for 1 hr followed by irradiation with 5 Gy IR and measured after 6 days by MTT assay relative to control; settings: SCC-25, light or radiation study

Compound: COc1ccc2c(c1)N(CCO)C1=C(C(=O)OC1)C2c1ccccc1 (stereo not given)
- fractional inhibitory concentration index (FICI) [1]: 0.264
- fractional inhibitory concentration index (FICI) [2]: 0.437
- fractional inhibitory concentration index (FICI) [3]: 0.236
- fractional inhibitory concentration index (FICI) [4]: 0.239
- fractional inhibitory concentration index (FICI) [5]: 0.613
- CI [6]: 0.234
- CI [7]: 0.377
- fractional inhibitory concentration index (FICI) [8]: 0.388
- fractional inhibitory concentration index (FICI) [9]: 0.379
- fractional inhibitory concentration index (FICI) [10]: 0.713
- CI [11]: 1.056
- CI [12]: 0.663
- Activity [13]: Active
- fold change (FC) [14]: 7
- inhibition [15]: inactive
- Activity [16]: Active
- Activity [17]: Active
- Activity [18]: Active
- Activity [19]: Active
- inhibition at 1 µM [20]: 65%
